Hit rate of the full screen: of about 330,000 compounds, about 350 (0.11%) were called active. The full list was thinned out, with actives kept by preference. A number with no mark means an inactive call.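 How the source made its calls: active means activation above the mean of all tested compounds plus 3 SD (cut at about 21% in these data); inactive means the rest.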

Chain of Caspase-3 (Homo sapiens) (P42574 whole entry D9A/D28A/D175A): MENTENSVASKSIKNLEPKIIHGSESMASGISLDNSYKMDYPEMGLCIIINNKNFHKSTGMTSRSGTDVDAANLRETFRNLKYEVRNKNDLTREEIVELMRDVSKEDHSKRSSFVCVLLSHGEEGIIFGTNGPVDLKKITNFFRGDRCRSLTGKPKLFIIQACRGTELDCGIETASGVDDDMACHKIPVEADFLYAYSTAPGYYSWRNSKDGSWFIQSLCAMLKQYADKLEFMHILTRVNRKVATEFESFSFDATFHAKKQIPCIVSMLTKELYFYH

This test concerns the target Caspase-3 (Homo sapiens) (UniProt P42574). Description: activators of human procaspase-3 D3A mutant, primary screen, biochemical, absorbance, PC-3 D3A mutant, single concentration (AID 463141).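 Further: 0% = DMSO alone and 100% = DMSO wells spiked with extra 5 µM PC-3 D3A.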 The note with it: recombinant procaspase-3 D3A, Ac-DEVD-pNA absorbance 405 nm; at 8.5 µM; active compounds read high. Summed up: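 Compound: 8.5 µM single point, 0.8% DMSO / Material: Autoprocessing-dead procaspase-3 D3A mutant enzyme / Timing: 1 h preincubation plus 2 h reaction at 25 °C / Medium: Zinc-free HEPES/NaCl buffer with 0.01% Triton X-100 at pH 7.4 / Technique: 405 nm absorbance of p-nitroaniline, reads at 0 and 120 min / Repeats: one well per compound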
Turning to `CN(CC(=O)NC1CCN(Cc2ccccc2)CC1)S(=O)(=O)c1ccc(Cl)s1`, the activation is 5.81%.

As to `CCn1c(SCC(=O)Nc2ccc(C)cc2)nc2nc3c(cc2c1=O)CCCC3`, the activation was 3.79%.

Take `CCCNC(=O)CN(Cc1ccccc1F)S(=O)(=O)c1ccc(C)cc1`: the activation is 4.46%. The value for `Fc1ccc(N2N=C(c3cccs3)CC2c2ccco2)c(F)c1` (stereo not given) was 40% (active); that for `COc1ccc(S(=O)(=O)Nc2ccccc2C(=O)N2CCCC2)cc1C` was 9.9%. In the case of `Cc1nn(C)cc1C(=O)NNC(=S)Nc1ccc(Cl)cc1`, the activation is -4.7%. As to `Cc1ccc(-c2nc(SCC(=O)Nc3ccccc3OC(F)F)c3c(C)c(C(=O)O)sc3n2)cc1`, the activation was -2.33%.

Turning to `COc1ccc2sc(-c3ccc(N(C)C)cc3)c(C#CCO)c2c1`, the activation is 21.1%.

With `CC(=O)N1Cc2ccccc2CC1C(=O)O` (stereo not given), the activation is 2.69%.

Consider `COC(=O)[C@]1(S(=O)(=O)c2ccccc2)C[C@@H]2ON=C(c3ccc(OC)cc3)[C@@H]2C1`, for which the activation is -6.69%. The value for `Cc1cccc(C)c1N1C(=O)CN(Cc2ccccc2)C1=S` was -3%; that for `O=C(CCCn1c(=O)c2sccc2n(CC(=O)NCC2CCCO2)c1=O)NCc1ccco1` (stereo not given) was 3.97%; that for `COc1ccc(-c2sc3ccc(OC)cc3c2C#Cc2ccccn2)cc1` was 21.3% (active). Turning to `COCCCNC(=S)N(Cc1ccccc1)Cc1ccc(F)cc1`, the activation is -1.61%.

Regarding `CCN(CC)S(=O)(=O)c1ccc(N2CCN(C)CC2)c(NC(=O)Nc2ccccc2F)c1`, the activation is 4.2%. The value for `Cn1cnc([N+](=O)[O-])c1Sc1n[nH]c(N)n1` was 6.6%; that for `CCCc1cc(=O)[nH]c(SCC(=O)Nc2ccc(C(=O)Nc3ccccc3OC)cc2)n1` was 0.24%.

With `NC(=O)c1ccccc1N=Cc1ccc2ccccc2c1`, the activation is 9.74%.

As to `CCN(c1ccc2c(c1)OCO2)S(=O)(=O)c1cc(Br)cc2c1N(C(=O)C1CC1)CC2`, the activation was 5.06%.

Regarding `O=C1[C@H]2[C@@H](c3ccc(F)cc3)N3C(=O)N(c4ccc(C(F)(F)F)cc4)C(=O)[C@@]3(Cc3ccccc3)[C@H]2C(=O)N1C1CCCCC1`, the activation was 5.91%. In the case of `CCN1CCN(C(=O)C2(NC(=O)Nc3cccc(F)c3)CCCCC2)CC1`, the activation is -1.86%. Regarding `Cc1cc(-c2nc(C)c(-c3nnc(SCC(=O)Nc4ccccc4)n3C)s2)no1`, the activation was -5.75%. Turning to `CN(C)c1ccc(C=NCCc2ccc(S(N)(=O)=O)cc2)cc1`, the activation is 8.03%. Consider `CCc1ccc2oc(-c3ccc(N)cc3)nc2c1`, for which the activation is 5.03%. Regarding `O=C(CSCc1ccccc1Cl)NNC(=O)c1ccccc1`, the activation is -5.37%. The value for `COC(=O)[C@@H]1C[C@@]2(O)[C@H](O)[C@H](O)[C@H](O)C[C@H]2N1Cc1ccc(C(C)(C)C)cc1` was 1.49%. The value for `CCN(Cc1ccccc1)S(=O)(=O)c1cc(C(=O)O)ccc1OC` was 5.66%; that for `COc1ccc(CN2CCN(C(=O)CCC(=O)Nc3nnc(C(C)C)s3)CC2)cc1F` was -6.44%.

Turning to `Cc1ccc(C(=O)CN2C(=O)NC3(CCc4ccccc43)C2=O)c(C)c1` (stereo not given), the activation is 6%.

In the case of `CCOC(=O)C1=CN(Cc2ccc(Br)cc2)S(=O)(=O)NC1C` (stereo not given), the activation was -3.39%. Turning to `COc1cc(C(=O)NC2CCN(Cc3ccccc3)CC2)cc(Cl)c1OC(C)C`, the activation is 4.82%. For `CC1=C(C(=O)OC(C)(C)C)C(c2ccc(Br)cc2)NC(=O)N1CCCC(=O)O` (stereo not given), the activation is 1.2%. Take `COc1ccc(CNC(=O)c2ccc(NS(=O)(=O)c3ccc4[nH]c(=O)[nH]c4c3)cc2)cc1OC`: the activation is -5.34%. The value for `O=C(Cn1nc(C(=O)O)c2ccccc2c1=O)Nc1ccc(F)cc1` was 2.68%; that for `COc1cc(CNCc2cccs2)cc(Br)c1OC` was 2.29%.

The values are drawn from PubChem BioAssay AID463141 (The Scripps Research Institute Molecular Screening Center, 2010).
